SMILES strings stand for the structures.

The species named for series [1] is Rattus norvegicus. Kind of series: Desmethylimipramine blockade of compound with [3H]NE as radiotracer, and percentage change was measured in rat right ventricle. Type of series: functional, Heart right ventricle. Put shortly:
(§1)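 Comparison study with [3H]NE (levo-[7-3H], 15–20 Ci/mmol) as tracer in female Sprague–Dawley rats (230–290 g). Rats were pretreated with DMI·HCl 10 mg/kg ip, or an equal volume of saline ip, 30 min before iv tracer. Value is the percent change in tissue tracer concentration versus saline controls; five rats per group.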

The species named for series [2] is Rattus norvegicus. As to the kind of experiment: Desmethylimipramine blockade of compound with [3H]NE as radiotracer, and percentage change was measured in rat blood. Format: functional. The essentials: as §1
Series [3] is filed under the species Rattus norvegicus. Kind of series: Concentration of compound in right atrium of rats, pretreated with desmethylimipramine, assessed using [18F]- as radiotracer;Dose/g. The settings on record: in vivo. Type of series: ADME, organism-based, Cardiac atrium. Put shortly: (§2)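 Female Sprague–Dawley rats (230–290 g) got DMI·HCl 10 mg/kg ip, or an equal volume of saline ip for controls, 30 min before iv [18F] tracer (5 µCi). Killed 1.5 h after tracer. Duplicate tissue samples were weighed and gamma counted. Values are decay-corrected % dose/g normalized to 250 g body weight, mean ± SEM, four rats per group.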

Series [4] is filed under the species Rattus norvegicus. Kind of series: Desmethylimipramine blockade of compound with [3H]NE as radiotracer, and percentage change was measured in rat spleen. Format: functional. Put shortly:
as §1

For series [5], the species on record is Rattus norvegicus. Kind of series: Concentration of compound in left ventricle of rats, pretreated with desmethylimipramine, assessed using [18F]- as radiotracer;Dose/g. Format: ADME, organism-based, Heart left ventricle. The settings on record: in vivo. The essentials:
as §2

Series [6] is filed under the species Rattus norvegicus. Kind of series: Concentration of compound in liver of rats, pretreated with desmethylimipramine, assessed using [18F]- as radiotracer;Dose/g. Format: ADME, organism-based. The settings on record: in vivo. The essentials:
as §2

The species entered for series [7] is Rattus norvegicus. Kind of series: Concentration of compound in spleen of rats, pretreated with desmethylimipramine, assessed using [18F]- as radiotracer;Dose/g. Format: ADME, organism-based. The settings on record: in vivo. The essentials:
as §2

The species named for series [8] is Rattus norvegicus. Kind of series: Desmethylimipramine blockade of compound with [3H]NE as radiotracer, and percentage change was measured in rat right atrium. Type of series: functional, Cardiac atrium. The essentials: as §1
The species entered for series [9] is Rattus norvegicus. As to the kind of experiment: Desmethylimipramine blockade of compound with [3H]-NE as radiotracer, and percentage change was measured in rat left ventricle. Type of series: functional, Heart left ventricle. Put shortly:
as §1

The species entered for series [10] is Rattus norvegicus. As to the kind of experiment: Concentration of compound in left atrium of rats, pretreated with desmethylimipramine, assessed using [18F]- as radiotracer;Dose/g. Format: ADME, organism-based, Cardiac atrium. To be noted: in vivo. Put shortly: as §2
Series [11] is filed under the species Rattus norvegicus. As to the kind of experiment: Concentration of compound in blood of rats, pretreated with desmethylimipramine, assessed using [18F]- as radiotracer;Dose/g. Type of series: ADME, organism-based. To be noted: in vivo. Put shortly: as §2
For series [12], the species on record is Rattus norvegicus. Kind of series: Concentration of compound in right ventricle of rats, pretreated with desmethylimipramine, assessed using [18F]- as radiotracer;Dose/g. The settings on record: in vivo. Format: ADME, organism-based, Heart right ventricle. Put shortly: as §2
For series [13], the species on record is Rattus norvegicus. Kind of series: Desmethylimipramine blockade of compound with [3H]NE as radiotracer, and percentage change was measured in rat left atrium. Format: functional, Cardiac atrium. Put shortly: as §1

Consider `CC(N)C(O)c1cc(O)ccc1F` (stereo not drawn), for which the Change in the series filed under Rattus norvegicus [1] is recorded as -96%; in the series listed under Rattus norvegicus [2], 55%; in the series filed under Rattus norvegicus [4], -86%; in the series listed under Rattus norvegicus [8], -95%; in the series filed under Rattus norvegicus [9], -97%; in the series filed under Rattus norvegicus [13] it was -95%. Moreover, the Dose in the series listed under Rattus norvegicus [3] came out at 0.24%; in the series filed under Rattus norvegicus [5] it was 0.15%; in the series filed under Rattus norvegicus [6], 0.77%; in the series filed under Rattus norvegicus [7], 0.2%; in the series filed under Rattus norvegicus [10], 0.24%; in the series listed under Rattus norvegicus [11] it was 0.12%. Further, the Dose in the series listed under Rattus norvegicus [12] was found to be 0.2%.
